For assay [1], the target named is T1, Delta-type opioid receptor (Homo sapiens, UniProt P41143). Nature of the assay: Displacement of [3H]DPDPE from delta opioid receptor (unknown origin) transfected into HEK293 cells at 10 uM by microplate scintillation counting. In kind it is cell-based. In short, it runs like this: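 HEK293 cells stably expressing the δ opioid receptor were kept in DMEM with 0.2 mg/mL G418. Compound at 10 μM (triplicate dilutions) was incubated with 0.99 nM [3H]-DPDPE and 20 μg membrane for 60 min in 50 mM Tris-HCl, pH 7.4. Bound label was collected by GF/B filtration. Nonspecific binding was defined with 10 μM DPDPE. Results are given as % displacement.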
T1 sequence (P41143 whole entry): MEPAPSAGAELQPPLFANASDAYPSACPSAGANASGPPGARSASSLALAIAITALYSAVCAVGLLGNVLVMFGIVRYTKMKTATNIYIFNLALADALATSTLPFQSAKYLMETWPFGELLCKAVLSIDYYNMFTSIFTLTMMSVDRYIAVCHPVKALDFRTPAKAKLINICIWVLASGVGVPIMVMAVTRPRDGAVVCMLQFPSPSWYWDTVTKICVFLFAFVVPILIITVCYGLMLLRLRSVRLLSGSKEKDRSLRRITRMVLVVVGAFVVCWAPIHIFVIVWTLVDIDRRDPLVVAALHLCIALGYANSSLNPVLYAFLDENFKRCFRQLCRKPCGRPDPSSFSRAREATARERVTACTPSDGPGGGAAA
(In a radioligand displacement assay an active substance lowers the binding of a labelled ligand.)

Assay [2] deals with T1, Delta-type opioid receptor. In words: Displacement of [3H]DPDPE from delta opioid receptor (unknown origin) transfected into HEK293 cells by microplate scintillation counting. In kind it is cell-based.
The target of assay [3] is Cannabinoid receptor 1 (Homo sapiens) (UniProt P21554). In words: Displacement of [3H]-CP55940 from human CB1 receptor transfected into HEK293 cells at 10 uM by microplate scintillation counting. Format: cell-based. Put shortly: (§1)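 HEK293 cells stably expressing cloned human CB1 or CB2 were grown in DMEM/F-12 with 0.5 mg/mL G418. Membranes were made by sonication and differential centrifugation. Compound at 10 μM (independent triplicate dilutions) was incubated with [3H]-CP 55,940, at 1.6975 nM for CB1 or 1.959 nM for CB2. Membrane was 5 μg for CB1 or 1 μg for CB2. Incubation was 90 min at 37 °C in Tris/EDTA/NaCl/0.2% BSA, pH 7.4. Bound label was collected on GF/C filters. Nonspecific binding was defined with 10 μM CP-55,940. Results are given as % displacement.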
Cannabinoid receptor 1 (Homo sapiens), sequence (P21554 whole entry): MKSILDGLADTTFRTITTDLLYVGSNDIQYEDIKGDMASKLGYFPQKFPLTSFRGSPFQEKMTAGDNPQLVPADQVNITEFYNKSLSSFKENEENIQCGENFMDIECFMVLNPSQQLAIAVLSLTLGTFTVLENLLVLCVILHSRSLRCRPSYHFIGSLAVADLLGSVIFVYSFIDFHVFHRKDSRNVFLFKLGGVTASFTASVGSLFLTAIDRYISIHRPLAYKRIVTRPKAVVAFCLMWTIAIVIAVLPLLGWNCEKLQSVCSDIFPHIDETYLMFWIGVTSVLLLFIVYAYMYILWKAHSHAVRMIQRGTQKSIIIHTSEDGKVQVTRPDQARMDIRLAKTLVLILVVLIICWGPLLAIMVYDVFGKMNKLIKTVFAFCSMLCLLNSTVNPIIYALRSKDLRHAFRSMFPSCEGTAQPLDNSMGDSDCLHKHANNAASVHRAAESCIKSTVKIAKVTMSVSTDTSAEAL

Assay [4] addresses Cannabinoid receptor 2 (Homo sapiens) (UniProt P34972). In words: Displacement of [3H]-CP55940 from human CB2 receptor transfected into HEK293 cells at 10 uM by microplate scintillation counting. Format: cell-based. In short, it runs like this:
as §1

For assay [5], the target named is T1, Delta-type opioid receptor. In words: Agonist activity at human delta opioid receptor transfected into HEK293 cells assessed as effect on [35S]-GTPgammaS binding at 300 uM. In kind it is functional, cell-based. In short, it runs like this: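 Modified GTPγ[35S] functional assay. Tested at 300 μM. Binding is expressed as percent of the maximal GTPγ[35S] binding given by the full agonist DPDPE.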
On the technique in general: GTPγS is a poorly hydrolysed GTP analogue; its binding reports G protein activation.

The term Ki denotes a dissociation constant, usually derived from enzyme kinetics or from competition with a known ligand. A high value points to weaker binding.

Cannabinoid receptor 2 (Homo sapiens), sequence (P34972 whole entry): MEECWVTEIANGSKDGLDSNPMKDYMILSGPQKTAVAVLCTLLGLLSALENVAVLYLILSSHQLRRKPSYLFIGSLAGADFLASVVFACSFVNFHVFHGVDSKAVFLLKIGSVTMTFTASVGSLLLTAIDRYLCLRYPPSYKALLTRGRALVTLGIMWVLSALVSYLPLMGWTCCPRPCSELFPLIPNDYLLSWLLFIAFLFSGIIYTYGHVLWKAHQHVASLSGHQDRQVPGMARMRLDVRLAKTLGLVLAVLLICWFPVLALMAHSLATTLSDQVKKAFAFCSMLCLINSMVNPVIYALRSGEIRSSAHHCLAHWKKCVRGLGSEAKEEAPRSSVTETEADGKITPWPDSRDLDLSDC

With `COc1ccc(-c2cc(=O)c3c(O)c(OC)c(OC)cc3o2)cc1` [SALVIGENIN], the Activity turned out to be 31.6% in assay [1], 1.7% in assay [3], 8.3% in assay [4] and 88% in assay [5]. For the same compound, the inhibitory constant (Ki) in assay [2] was greater than 26 µM.
With `COc1ccc(-c2cc(=O)c3c(O)c(OC)c(O)cc3o2)cc1OC`, the Activity is 19.9% in assay [1], 0.3% in assay [3] and 12.5% in assay [4].
Regarding `COc1ccc(-c2cc(=O)c3c(O)c(OC)c(O)cc3o2)cc1` [PECTOLINARIGENIN], the Activity in assay [1] came to 79.9%; in assay [3], 19.3%; in assay [4], 13.5%; in assay [5], 48%. This compound came in with an inhibition constant (Ki) in assay [2] of 8.4 µM.
Take `COc1ccc(-c2cc(=O)c3c(O)c(OC)c(OC)cc3o2)cc1OC`: the Activity in assay [1] was 86%; in assay [3], 3%; in assay [4], 4.2%; in assay [5], 32%. Further, the inhibitory constant (Ki) in assay [2] turned out to be 3.1 µM.

(Values after ChEMBL document CHEMBL3585296, “Flavonoids from Perovskia atriplicifolia and Their in Vitro Displacement of the Respective Radioligands for Human Opioid and Cannabinoid Receptors” (J Nat Prod, 2015).)
